From paper PMC9464004 (Drug Design, Development and Therapy, 2022)
Where two headings read alike, the source gives them in different places.

What was measured:
[1] = assay type: in vivo, human; settings: for CL/F: mean ± SD
How it was run: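 Healthy Chinese adults took 200 or 400 mg test compound once daily for 8 days. Blood was drawn pre/post-dose Day 1, pre-dose Days 2–8 and post-dose Day 8. Parent and main metabolite were measured by validated LC-MS/MS after protein precipitation, with deuterated internal standards. Linear ranges: 2.00–2000 and 10.0–10,000 ng/mL. Noncompartmental analysis used trapezoidal AUC. CL/F came from AUCtau. Below-limit values counted as zero.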

Chinese healthy subjects [2] = experiment: 24-hour urinary glucose excretion; assay type: in vivo, human
How it was run: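 Randomized, double-blind, placebo-controlled study in healthy Chinese adults given 200 or 400 mg test compound or placebo orally once daily before the first meal for 8 days. Post-dose urine was pooled over 24 h in 0–8 h and 8–24 h fractions on Day 1 and Day 8. Glucose was assayed centrally, with results withheld from investigators, and reported as absolute excretion.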

Chinese healthy subjects [3] = assay type: in vivo, human
How it was run: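 Safety population comprised all randomized subjects receiving ≥1 double-blind dose (200 or 400 mg daily test compound or placebo, 8 days), analysed by treatment received. TEAEs were counted from first dose to study end and graded by NCI-CTCAE. Vital signs, ECG and local-lab haematology, coagulation, biochemistry, serology, urinalysis and pregnancy tests were monitored. Summaries were descriptive, with no significance testing.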

SGLT2 = settings: cited from earlier work
[4] = cited from earlier work
[5] = system: healthy volunteers in the United States; settings: achieved at the 300mg dose, study LX4211-1-101; cited from earlier work
[6] = across sotagliflozin treatment groups
[7] = sotagliflozin 200 mg qd, 8 days, N=9
[8] = sotagliflozin 400 mg qd, 8 days, N=9
[9] = co-administered with food (high fat/high caloric)

CCOc1ccc(Cc2cc([C@@H]3O[C@H](SC)[C@@H](O)[C@H](O)[C@H]3O)ccc2Cl)cc1 [Sotagliflozin]
degree of accumulation ([1]; 200 or 400 mg qd for 8 days): less than 2 fold
estimated increase for AUCtau for a 2-fold increase between doses ([1]; Day 1, 200 to 400 mg): 2.02 fold
estimated increase for Cmax for a 2-fold increase between doses ([1]; Day 1, 200 to 400 mg): 1.56 fold
estimated increase for AUCtau for a 2-fold increase between doses ([1]; Day 8, 200 to 400 mg): 1.70 fold
estimated increase for Cmax for a 2-fold increase between doses ([1]; Day 8, 200 to 400 mg): 1.89 fold
half-life ([1]; human, plasma, oral, 400 mg, Mean t1/2z, range over 200 and 400 mg dose levels, Day 8): 20.5 to 22.4 h
CL/F ([1]; sotagliflozin 200 mg qd, Day 8): 267 L/h
CL/F ([1]; sotagliflozin 400 mg qd, Day 8): 307 L/h
24-hour UGE (Chinese healthy subjects [2]; sotagliflozin 200 mg qd, Day 1, mean (±SD)): 188.17 (±51.957) mmol
24-hour UGE (Chinese healthy subjects [2]; sotagliflozin 200 mg qd, Day 8, mean ± SD): 213.02 (±67.216) mmol
24-hour UGE (Chinese healthy subjects [2]; sotagliflozin 400 mg qd, Day 1, mean (±SD)): 250.18 (±38.063) mmol
24-hour UGE (Chinese healthy subjects [2]; sotagliflozin 400 mg qd, Day 8, mean ± SD): 263.90 (±56.665) mmol
tolerability (Chinese healthy subjects [3]; 200 mg and 400 mg per day, 8 days): well tolerated
PCSAs of QRS interval >110 ms, number of subjects (Chinese healthy subjects [3]; 200mg sotagliflozin, none increased from baseline ≥25%): 2
asymptomatic alanine aminotransferase (ALT) increase (Chinese healthy subjects [3]; AE in 1 subject (400 mg group)): < 2 × upper limit of normal (ULN)
constipation, number of subjects (Chinese healthy subjects [3]; [6]): 1
dizziness, number of subjects (Chinese healthy subjects [3]; [6]): 2
folliculitis, number of subjects (Chinese healthy subjects [3]; [6]): 1
TEAE: Blood phosphorus increased (Chinese healthy subjects [3]; [7]): 1 (11.1%) n (%)
TEAE: Chest discomfort (Chinese healthy subjects [3]; [7]): 1 (11.1%) n (%)
TEAE: Dizziness (Chinese healthy subjects [3]; [7]): 1 (11.1%) n (%)
TEAE: Folliculitis (Chinese healthy subjects [3]; [7]): 1 (11.1%) n (%)
TEAE: Petechiae (Chinese healthy subjects [3]; [7]): 1 (11.1%) n (%)
TEAE: Proteinuria (Chinese healthy subjects [3]; [7]): 1 (11.1%) n (%)
TEAE: White blood cell count decreased (Chinese healthy subjects [3]; [7]): 1 (11.1%) n (%)
increased blood ketone body (TEAE value) (Chinese healthy subjects [3]; sotagliflozin 400 mg group, 1 subject): 0.61 mmol/L
TEAE: Alanine aminotransferase increased (Chinese healthy subjects [3]; [8]): 1 (11.1%) n (%)
TEAE: Asthenia (Chinese healthy subjects [3]; [8]): 1 (11.1%) n (%)
TEAE: Blood ketone body increased (Chinese healthy subjects [3]; [8]): 1 (11.1%) n (%)
TEAE: Blood urine present (Chinese healthy subjects [3]; [8]): 1 (11.1%) n (%)
TEAE: Constipation (Chinese healthy subjects [3]; [8]): 1 (11.1%) n (%)
TEAE: Dermatitis (Chinese healthy subjects [3]; [8]): 1 (11.1%) n (%)
TEAE: Dizziness (Chinese healthy subjects [3]; [8]): 1 (11.1%) n (%)
TEAE: Haemorrhoidal haemorrhage (Chinese healthy subjects [3]; [8]): 1 (11.1%) n (%)
TEAE: Headache (Chinese healthy subjects [3]; [8]): 1 (11.1%) n (%)
TEAE: Mouth ulceration (Chinese healthy subjects [3]; [8]): 1 (11.1%) n (%)
TEAEs considered treatment-related by the Investigator (Chinese healthy subjects [3]; sotagliflozin groups (200 and 400 mg)): 44.4%
selectivity for SGLT2 than that for SGLT1 (SGLT2): 20 fold
accumulation index at steady state ([4]; EMA data, European-American populations): about 2
Cmax with food compared to fasted condition [4, 9]: ~2.5 fold
total exposure with food compared to fasted condition [4, 9]: ~1.5 fold
maximum 24 h UGE [5]: 44 g
